Laboratory results published in ChEMBL document CHEMBL5058577, “EUbOPEN Chemogenomics Library 2 (Multiplex)” (2022).

Test system: U2OS
Assay: Multiplex assay against U2OS
Format: toxicity, cell-based
Conditions: human
Method in brief: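 Cells were classed with CellPathfinder machine-learning gating, first as Hoechst high-intensity objects or normal cells, then (normal cells) as healthy, pyknosed or fragmented nuclei, and finally (pyknosed cells) as mitotic or apoptotic. Staining of live cells at seeding used Hoechst33342, BioTracker Green Microtubule Cytoskeleton Dye, MitoTracker Red and Annexin V Alexa Fluor 680, with imaging on a CQ1 microscope at 37°C and 5% CO2 after compound addition. Tubulin, mitochondrial-mass and membrane-permeability phenotypes are per cents of healthy-nucleus cells.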

[1] = 12 h, 1 µM, compound concentration 1 uM, replicate 1
[2] = 12 h, 1 µM, compound concentration 1 uM, replicate 2
[3] = 12 h, 10 µM, compound concentration 10 uM, replicate 1
[4] = 12 h, 10 µM, compound concentration 10 uM, replicate 2
[5] = 24 h, 1 µM, compound concentration 1 uM, replicate 1
[6] = 24 h, 1 µM, compound concentration 1 uM, replicate 2
[7] = 24 h, 10 µM, compound concentration 10 uM, replicate 1
[8] = 24 h, 10 µM, compound concentration 10 uM, replicate 2
[9] = 48 h, 1 µM, compound concentration 1 uM, replicate 1
[10] = 48 h, 1 µM, compound concentration 1 uM, replicate 2
[11] = 48 h, 10 µM, compound concentration 10 uM, replicate 1
[12] = 48 h, 10 µM, compound concentration 10 uM, replicate 2

Cc1noc(-c2ccc(-c3ccc(CC(=O)O)cc3)cc2)c1NC(=O)O[C@H](C)c1ccccc1Cl
Population Apoptotic (%) [1]: 95% | Population Fragmented Nuclei (%) [1]: 21% | Population Healthy Nuclei (%) [1]: 69% | Population Hoechst High Intensity Objects (%) [1]: 4% | Population Membrane Permeable-Phenotype (%) [1]: 7% | Population Mitochondria Different-Phenotype (%) [1]: 5% | Population Mitotic Cells (%) [1]: 5% | Population Normal (%) [1]: 95% | Population Pyknosed Nuclei (%) [1]: 9% | Population Tubulin-Different-Phenotype (%) [1]: 4% | Total Cell Count [1]: 231 | Population Apoptotic (%) [2]: 85% | Population Fragmented Nuclei (%) [2]: 19% | Population Healthy Nuclei (%) [2]: 74% | Population Hoechst High Intensity Objects (%) [2]: 0% | Population Membrane Permeable-Phenotype (%) [2]: 2% | Population Mitochondria Different-Phenotype (%) [2]: 2% | Population Mitotic Cells (%) [2]: 14% | Population Normal (%) [2]: 99% | Population Pyknosed Nuclei (%) [2]: 7% | Total Cell Count [2]: 101 | Population Apoptotic (%) [3]: 78% | Population Fragmented Nuclei (%) [3]: 29% | Population Healthy Nuclei (%) [3]: 61% | Population Hoechst High Intensity Objects (%) [3]: 2% | Population Membrane Permeable-Phenotype (%) [3]: 11% | Population Mitochondria Different-Phenotype (%) [3]: 4% | Population Mitotic Cells (%) [3]: 21% | Population Normal (%) [3]: 97% | Population Pyknosed Nuclei (%) [3]: 9% | Population Tubulin-Different-Phenotype (%) [3]: 6% | Total Cell Count [3]: 242 | Population Apoptotic (%) [4]: 71% | Population Fragmented Nuclei (%) [4]: 11% | Population Healthy Nuclei (%) [4]: 83% | Population Membrane Permeable-Phenotype (%) [4]: 6% | Population Mitochondria Different-Phenotype (%) [4]: 2% | Population Mitotic Cells (%) [4]: 28% | Population Pyknosed Nuclei (%) [4]: 5% | Total Cell Count [4]: 138 | Population Apoptotic (%) [5]: 96% | Population Fragmented Nuclei (%) [5]: 19% | Population Healthy Nuclei (%) [5]: 70% | Population Hoechst High Intensity Objects (%) [5]: 2% | Population Membrane Permeable-Phenotype (%) [5]: 5% | Population Mitochondria Different-Phenotype (%) [5]: 4% | Population Mitotic Cells (%) [5]: 3% | Population Normal (%) [5]: 97% | Population Pyknosed Nuclei (%) [5]: 9% | Population Tubulin-Different-Phenotype (%) [5]: 3% | Total Cell Count [5]: 277 | Population Apoptotic (%) [6]: 77% | Population Fragmented Nuclei (%) [6]: 15% | Population Healthy Nuclei (%) [6]: 77% | Population Hoechst High Intensity Objects (%) [6]: 0% | Population Membrane Permeable-Phenotype (%) [6]: 4% | Population Mitochondria Different-Phenotype (%) [6]: 3% | Population Mitotic Cells (%) [6]: 22% | Population Normal (%) [6]: 99% | Population Pyknosed Nuclei (%) [6]: 7% | Population Tubulin-Different-Phenotype (%) [6]: 6% | Total Cell Count [6]: 125 | Population Apoptotic (%) [7]: 92% | Population Fragmented Nuclei (%) [7]: 24% | Population Healthy Nuclei (%) [7]: 65% | Population Hoechst High Intensity Objects (%) [7]: 1% | Population Membrane Permeable-Phenotype (%) [7]: 11% | Population Mitochondria Different-Phenotype (%) [7]: 2% | Population Mitotic Cells (%) [7]: 7% | Population Normal (%) [7]: 98% | Population Pyknosed Nuclei (%) [7]: 10% | Population Tubulin-Different-Phenotype (%) [7]: 5% | Total Cell Count [7]: 260 | Population Apoptotic (%) [8]: 90% | Population Fragmented Nuclei (%) [8]: 12% | Population Healthy Nuclei (%) [8]: 80% | Population Hoechst High Intensity Objects (%) [8]: 2% | Population Membrane Permeable-Phenotype (%) [8]: 7% | Population Mitotic Cells (%) [8]: 9% | Population Normal (%) [8]: 97% | Population Pyknosed Nuclei (%) [8]: 7% | Population Tubulin-Different-Phenotype (%) [8]: 4% | Total Cell Count [8]: 154 | Population Apoptotic (%) [9]: 97% | Population Fragmented Nuclei (%) [9]: 15% | Population Healthy Nuclei (%) [9]: 75% | Population Hoechst High Intensity Objects (%) [9]: 1% | Population Membrane Permeable-Phenotype (%) [9]: 6% | Population Mitochondria Different-Phenotype (%) [9]: 3% | Population Mitotic Cells (%) [9]: 2% | Population Normal (%) [9]: 98% | Population Pyknosed Nuclei (%) [9]: 9% | Population Tubulin-Different-Phenotype (%) [9]: 3% | Total Cell Count [9]: 408 | Population Apoptotic (%) [10]: 86% | Population Fragmented Nuclei (%) [10]: 18% | Population Healthy Nuclei (%) [10]: 72% | Population Hoechst High Intensity Objects (%) [10]: 0% | Population Mitochondria Different-Phenotype (%) [10]: 4% | Population Mitotic Cells (%) [10]: 13% | Population Normal (%) [10]: 100% | Population Pyknosed Nuclei (%) [10]: 8% | Population Tubulin-Different-Phenotype (%) [10]: 4% | Total Cell Count [10]: 170 | Population Apoptotic (%) [11]: 92% | Population Fragmented Nuclei (%) [11]: 19% | Population Healthy Nuclei (%) [11]: 72% | Population Hoechst High Intensity Objects (%) [11]: 3% | Population Membrane Permeable-Phenotype (%) [11]: 7% | Population Mitochondria Different-Phenotype (%) [11]: 3% | Population Mitotic Cells (%) [11]: 7% | Population Normal (%) [11]: 96% | Population Pyknosed Nuclei (%) [11]: 8% | Population Tubulin-Different-Phenotype (%) [11]: 5% | Total Cell Count [11]: 344 | Population Apoptotic (%) [12]: 85% | Population Fragmented Nuclei (%) [12]: 9% | Population Healthy Nuclei (%) [12]: 78% | Population Hoechst High Intensity Objects (%) [12]: 4% | Population Membrane Permeable-Phenotype (%) [12]: 6% | Population Mitochondria Different-Phenotype (%) [12]: 2% | Population Mitotic Cells (%) [12]: 14% | Population Normal (%) [12]: 95% | Population Pyknosed Nuclei (%) [12]: 11% | Population Tubulin-Different-Phenotype (%) [12]: 4% | Total Cell Count [12]: 241
